# Reference: ChEMBL document CHEMBL1148398, “Design, synthesis, and biological evaluation of thio-containing compounds with serum HDL-cholesterol-elevating properties” (2004)
# Tests used:
# Assay type in all cases: functional
# Rattus norvegicus [1] = assay: Percent change in total plasma cholesterol in hypercholesterolemic rats dosed at 100 mg/kg/day for 8 days
# Rattus norvegicus [2] = assay: Percent change in high-density lipoprotein cholesterol in hypercholesterolemic rats dosed at 100 mg/kg/day for 8 days
# Rattus norvegicus [3] = assay: Percent change in triglycerides in hypercholesterolemic rats at a dose of 100 mg/kg/day for 8 days
# Rattus norvegicus [4] = assay: Percent change in total plasma cholesterol following oral administration of compound in normal chow-fed rats at 100 mg/kg/day for 4 days
# Summary of the method: (§1)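 Chow-fed male Sprague–Dawley CD rats, 60–80 g, gavaged 100 mg/kg/day for 4 days in 1.3% Tween 80/0.25% CMC. Fasted overnight, bled 24 h after the last dose. Total cholesterol and glycerol-blanked triglycerides read enzymatically; lipoproteins by FPLC with cholesterol per fraction. % change versus control; six per group, p < 0.05.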
# Rattus norvegicus [5] = assay: Percent change in high-density lipoprotein cholesterol following oral administration of compound in normal chow-fed rats at 100 mg/kg/day for 4 days; summary of the method: as §1
# Rattus norvegicus [6] = assay: Percent change in low-density lipoprotein cholesterol following oral administration of compound in normal chow-fed rats at 100 mg/kg/day for 4 days; summary of the method: as §1
# Rattus norvegicus [7] = assay: Percent change in very low-density lipoprotein cholesterol following oral administration of compound in normal chow-fed rats at 100 mg/kg/day for 4 days; summary of the method: as §1
# Rattus norvegicus [8] = assay: Percent change in triglycerides following oral administration of compound in normal chow-fed rats at 100 mg/kg/day for 4 days; summary of the method: as §1
Structure (SMILES),Change (Rattus norvegicus [1]) [%],Change (Rattus norvegicus [2]) [%],Change (Rattus norvegicus [3]) [%],Change (Rattus norvegicus [4]) [%],Change (Rattus norvegicus [5]) [%],Change (Rattus norvegicus [6]) [%],Change (Rattus norvegicus [7]) [%],Change (Rattus norvegicus [8]) [%]
CCN1C(=S)N(c2ccc(F)cc2)C(=O)C1c1ccccc1 (centres undefined),31,67,35,–,–,–,–,–
CCCCN1CC(=O)N(c2c(C)cccc2Cl)C1=S,30,53,-38,–,–,–,–,–
Cc1ccc(Cl)cc1N1C(=O)C(=O)N(C)C1=S,44,196,-26,–,–,–,–,–
CCN1CC(=O)N(CCc2ccccc2)C1=S,-14,30,6,–,–,–,–,–
CCN1C(=O)C(=O)N(c2cc(Cl)ccc2C)C1=S,32,242,-22,123.4,87.6,71.9,67.3,–
CN1CC(=O)N(c2ccc3c(c2)CCC3)C1=S,-3,112,-26,26,46,-40.3,26.3,-0.9
CCN1CC(=O)N(c2ccc3ccccc3c2)C1=S,-18.1,65,-33,–,–,–,–,–
CCN1C(=S)N(c2c(Cl)cccc2Cl)C(=O)C1c1ccccc1 (centres undefined),18,39,25,–,–,–,–,–
CCN1CC(=O)N(c2ccc(OC(F)(F)F)cc2)C1=S,-1,265,-72,197.6,71.4,127.5,543.5,2.8
CCN1CC(=O)N(c2c(C)cccc2C)C1=S,-28,181,-23,106.7,93.6,43.8,13,-12.8
CCN1C(=O)C(=O)N(c2ccc(F)cc2)C1=S,44,23,-48,–,–,–,–,–
CCN1CCC(=O)N(c2cc(Cl)ccc2C)C1=S,53,76,44,–,–,–,–,–
COC(=O)CCN1CC(=O)N(c2ccc(Cl)cc2C)C1=S,14,27,-32,–,–,–,–,–
CCN1CCC(=O)N(c2c(Cl)cccc2Cl)C1=S,42,16,-6,–,–,–,–,–
CCN1CC(=O)N(c2c(Cl)cccc2Cl)C1=S,53.4,142,-37,57,60.2,6.8,0,-35.8
CN1CC(=O)N(CCCCc2ccccc2)C1=S,-4.3,-21,41,–,–,–,–,–
CCN1CCC(=O)N(c2ccccc2C(C)C)C1=S,44,108,-31,59.2,67.8,9.8,35.2,-12.4
CN1OCC(=O)N(c2cccc3c2CCC3)C1=S,-2,192,-26,78.5,81.8,42.3,68,-31.2
CCN1CCC(=O)N(c2c(C)cccc2Cl)C1=S,23,199,-16,45.4,45.5,-1.1,-5.3,-35.7
C#CCN1CC(=O)N(c2c(C)cccc2C)C1=S,-15,325,0,98,85.1,27.9,-23,-48.5
CN1CC(=O)N(CCN2CCCCC2)C1=S,-3.3,-40,33,–,–,–,–,–
CCN1CC(=O)N(c2ccccc2SC)C1=S,13,60,-8,–,–,–,–,–
CN1OCC(=O)N(c2ccc(Oc3ccccc3)cc2)C1=S,-25,102,-43,-13,0,-20.5,-9.1,-20.5
CCN1CC(=O)N(c2cc(Cl)ccc2C)C(=S)C1,28,10,-27,–,–,–,–,–
CCN1C(=S)N(c2c(C)cccc2Cl)C(=O)C1(C)C,16,-5,-22,–,–,–,–,–
CCN1C(=O)C(=O)N(c2c(C)cccc2C)C1=S,-21,186,-48,138.2,114.4,73.2,409.7,-32.8
CN1CC(=O)N(c2c(Cl)cccc2Cl)C1=S,4.6,92,-43,83.9,109.3,39.6,-3.3,-33.3
CCN1CC(=O)N(c2cc(F)ccc2C)C1=S,35,112,-36,95.2,102.4,14,131.6,-6.3

Structure (SMILES),Change (Rattus norvegicus [1]) [%],Change (Rattus norvegicus [2]) [%],Change (Rattus norvegicus [3]) [%],Change (Rattus norvegicus [4]) [%],Change (Rattus norvegicus [5]) [%],Change (Rattus norvegicus [6]) [%],Change (Rattus norvegicus [7]) [%],Change (Rattus norvegicus [8]) [%]
CCN1CCCC(=O)N(c2ccc(Cl)cc2C)C1=S,58.8,15,-15,–,–,–,–,–
CCN1C(=S)N(c2c(C)cccc2C)C(=O)C1(C)C,13,-2,17,–,–,–,–,–
CCN1CC(=O)N(c2cc(C)ccc2C)C1=S,49,124,-6,26.4,31.9,-8.3,31.3,-2.5
Cc1cc(Cl)ccc1N1C(=O)CON(C)C1=S,4,221,-38,51.4,53.4,20.8,114.7,-4.3
CN1CC(=O)N(c2cccnc2)C1=S,-11.4,29,150,–,–,–,–,–
Cc1ccc(Cl)cc1N1C(=O)CN(C)C1=O,37,-8,-7,–,–,–,–,–
CCN1CCCC(=O)N(c2cc(Cl)ccc2C)C1=S,7,50,14,–,–,–,–,–
CCN1C(=S)N(c2cc(Cl)ccc2C)C(=O)C1c1ccccc1 (centres undefined),60,187,76,–,–,–,–,–
CN1CC(=O)N(C(c2ccccc2)c2ccccc2)C1=S,3.4,57,92,–,–,–,–,–
CCN1CC(=O)N(c2cc(C)c(C)cc2C)C1=S,39,112,-11,–,–,–,–,–
CCc1cccc(C(C)C)c1N1C(=O)CCN(CC)C1=S,2,34,-11,–,–,–,–,–
CCN1CC(=O)N(CCc2ccc(F)cc2)C1=S,-8.8,49,-17,–,–,–,–,–
CCN1CC(=O)N(c2cc(Cl)ccc2C)/C1=N/C#N,15,17,-25,–,–,–,–,–
CCN1C(=S)N(c2cc(Cl)ccc2C)C(=O)C1(C)C,0,-9,15,–,–,–,–,–
CCN1CC(=O)N(c2cc(Cl)ccc2OC)C1=S,24,39,51,–,–,–,–,–
CCc1cccc(C)c1N1C(=O)CCN(CC)C1=S,52,60,2,–,–,–,–,–
CCN1CC(=O)N(c2ccc(N(C)C)cc2)C1=S,123,49,-41,–,–,–,–,–
O=C1CN(Cc2ccccc2)C(=S)N1c1c(Cl)cccc1Cl,25.3,-2.2,-54,–,–,–,–,–
CCN1CC(=O)N(c2ccc(F)cc2)C1=S,78,59,-18,–,–,–,–,–
CN1CC(=O)N(CCc2ccc(Cl)cc2)C1=S,-10.2,-15.5,24,–,–,–,–,–
CN1CC(=O)N(Cc2ccccc2Cl)C1=S,14,23,11,–,–,–,–,–
CN1CC(=O)N(c2ccccc2)C1=S,25,66,10,–,–,–,–,–
Cc1ccc(CCN2C(=O)CN(C)C2=S)cc1,-11,-26.6,27,–,–,–,–,–
CCN1C(=S)N(c2c(Cl)cccc2Cl)C(=O)C1(C)C,-16,-18,-19,–,–,–,–,–
CCN1CCC(=O)N(c2ccc(C)cc2C)C1=S,27,-3,2,–,–,–,–,–
CCN1CC(=O)N(C2CCCCC2)C1=S,-7.4,5.4,28,–,–,–,–,–
Cc1cccc(Cl)c1N1C(=O)CN(c2ccccc2)C1=S,2.2,39,16,–,–,–,–,–
